Experimental data of several laboratories.
Lines come from different studies, so protocols differ.
ALK: ALK tyrosine kinase receptor (ALK, Homo sapiens, UniProt Q9UM73)
ALK L1196M: ALK tyrosine kinase receptor (ALK, Homo sapiens, UniProt Q9UM73, L1196M)
ALK C1156Y: ALK tyrosine kinase receptor (ALK, Homo sapiens, UniProt Q9UM73, C1156Y)

Structure (SMILES) | target | observed | mode | technique | concentration | endpoint | value
CNC(=O)Nc1ccc2c(c1)[C@@]1(CC2)OC(=O)N(CC(=O)N(Cc2ccc(F)cc2)[C@@H](C)C(F)(F)F)C1=O | ALK | cell-free assay | – | competition with immobilised ligand | 1 µM | remaining binding | 77%
CC(C)(O)[C@H]1CC[C@H](Nc2ccc3ncc(-c4cccc(C(F)(F)F)c4)n3n2)CC1 | ALK | enzyme activity | inhibitor | – | 1 µM | remaining activity | 57%
CN(C)c1ncnc(-c2ccc3nc(Nc4cc(CN5CCN(C(=O)CC(F)(F)F)CC5)ccn4)[nH]c3c2)c1Cl | ALK L1196M | cell-free assay | – | competition with immobilised ligand | 1 µM | remaining binding | 79%
Cc1[nH]c(/C=C2\C(=O)Nc3ccc(F)cc32)c(C)c1C(=O)N[C@H]1CCN(C(=O)N(C)C)C1 | ALK | enzyme activity | inhibitor | – | 0.1 µM | remaining activity | 109%
Oc1ccc(-c2nc(-c3ccncc3)c(-c3ccc(F)cc3)[nH]2)cc1 | ALK | cell-free assay | – | – | 0.5 µM | remaining signal | 104%
COc1cc2ncnc(Nc3ccc(Oc4ccccc4)cc3C)c2cc1OC | ALK | enzyme activity | inhibitor | – | 1 µM | inhibition | -2%
CNC(=O)c1cc(Oc2ccc(NC(=O)Nc3ccc(Cl)c(C(F)(F)F)c3)cc2)ccn1 | ALK | enzyme activity | inhibitor | – | 10 µM | inhibition | 45%
CNCc1ccc(-c2cc(-c3nc(-c4ccc(S(=O)(=O)C(C)C)cc4)cnc3N)on2)cc1 | ALK | enzyme activity | inhibitor | – | 2 µM | inhibition | 4%
CCN(CC)CCNC(=O)c1c(C)[nH]c(/C=C2\C(=O)Nc3ccc(F)cc32)c1C | ALK | enzyme activity | inhibitor | – | 0.1 µM | remaining activity | 73%
CN(C)c1ncc(F)c(-c2cnn3ncccc23)n1 | ALK L1196M | binding | – | – | 1 µM | remaining binding | 59%
O=C(Nc1cnn(-c2csc(C(=O)NC3COC3)c2)c1)Nc1ccccc1Cl | ALK | enzyme activity | inhibitor | – | 5 µM | remaining activity | 101%
Cc1noc([C@H]2C[C@@H](c3ccc(C(F)(F)F)cc3)CN(C(=O)N3CCS(=O)(=O)C3)C2)n1 | ALK L1196M | cell-free assay | – | competition with immobilised ligand | 1 µM | remaining binding | 100%
Cc1ccc(NC(=O)c2ccc(C)c(C(F)(F)F)c2)cc1C#Cc1nn(C2CCC(O)CC2)c2ncnc(N)c12 (stereo not drawn) | ALK | cell-free assay | – | – | 10 µM | remaining signal | 92%
CN1CC(Oc2cnc(C#N)cc2-c2ccn3nc(NC(=O)C4CC4)cc3c2)C1 | ALK | enzyme activity | inhibitor | – | 1 µM | inhibition | 0%
Cc1ccc(C(=O)Nc2ccc(CN3CCN(C)CC3)c(C(F)(F)F)c2)cc1C#Cc1cnc2cccnn12 | ALK L1196M | cell-free assay | – | – | 23.5 nM | remaining signal | 99%
Cc1ccc(NC(=O)c2ccc(CN3CCN(C)CC3)cc2)cc1Nc1nc(-c2cccnc2)cs1 | ALK | cell-free assay | – | – | 0.5 µM | remaining signal | 103%
C=CC(=O)Nc1cc(Nc2nccc(Nc3cc(Cl)c(F)cc3C(C)(C)O)n2)c(OC)cc1N1CC[C@@H](N(C)C)C1 | ALK | enzyme activity | inhibitor | – | 1 µM | inhibition | 86%
CN(c1nccc(-c2cnn3ncccc23)n1)C1CC1 | ALK | binding | – | – | 1 µM | remaining binding | 100%

Structure (SMILES) | target | observed | mode | technique | concentration | endpoint | value
O=C(CSc1nc2nccnc2c(=O)n1CCc1ccccc1)Nc1nccs1 | ALK | enzyme activity | inhibitor | – | 10 µM | inhibition | 11%
Nc1ncnc2occ(-c3ccc(NC(=O)Nc4cc(C(F)(F)F)ccc4F)cc3)c12 | ALK L1196M | cell-free assay | – | – | 20 µM | remaining signal | 1.8%
CCCOc1ccc(OC)c(F)c1C(=O)c1ccc(C(=O)N[C@@H]2CNC[C@H]2NC(=O)c2ccc3[nH]ncc3c2)cc1 | ALK | enzyme activity | inhibitor | – | 10 µM | remaining activity | 47%
C[C@H]1CCN(c2nccc(-c3cnn4ncccc34)n2)C1 | ALK | binding | – | – | 1 µM | remaining binding | 82%
COc1cc(Cl)c(C(=O)N[C@@H](CN[C@H]2CC[C@@H](N)CC2)Cc2ccc(C#N)cc2)cc1-c1ccc(CN[C@H](C)c2ccc(C)cc2)o1 | ALK | enzyme activity | inhibitor | – | 1 µM | remaining activity | 96%
Cc1ccc(Nc2nccc(N(C)c3ccc4c(C)n(C)nc4c3)n2)cc1S(N)(=O)=O | ALK | enzyme activity | inhibitor | – | 10 µM | inhibition | 79%
CC/C(=N\NC(=O)NCc1cccc(O)c1)c1ccc(O)c(C)c1O | ALK tyrosine kinase receptor (ALK, Homo sapiens, UniProt Q9UM73, R1275Q) | enzyme activity | inhibitor | – | 0.1 µM | inhibition | 4.8%
CN([C@@H]1CCc2c(CC(=O)O)c3ccccc3n2C1)S(=O)(=O)c1ccc(F)cc1 | ALK | cell-free assay | – | competition with immobilised ligand | 1 µM | remaining binding | 78%
CN(CCCC(F)(F)F)c1nccc(-c2cnn3ncccc23)n1 | ALK C1156Y | binding | – | – | 1 µM | remaining binding | 100%
CCCCN(CCCC)C(=O)CN1C[C@H](c2cc(OC)c3c(c2)OCO3)[C@@H](C(=O)O)[C@@H]1CC(C)(C)CCC | ALK L1196M | cell-free assay | – | competition with immobilised ligand | 1 µM | remaining binding | 100%
N[C@H]1CCN(c2nccc(-c3cnn4ncccc34)n2)C1 | ALK | binding | – | – | 1 µM | remaining binding | 85%
O=C(NCc1ncc(C(F)(F)F)cc1Cl)c1ccc2c(c1)C1(CCS(=O)(=O)CC1)[C@H](C1CC1)N2S(=O)(=O)c1ccc(F)cc1 | ALK | cell-free assay | – | competition with immobilised ligand | 1 µM | remaining binding | 98%
O=C1NC(=O)c2cc(Nc3ccc(F)cc3)c(Nc3ccc(F)cc3)cc21 | ALK | cell-free assay | – | – | 0.5 µM | remaining signal | 92.6%
CCS(=O)(=O)c1cc2cc(C[C@](O)(CC(C)(C)c3ccc(F)cc3C(N)=O)C(F)(F)F)[nH]c2cn1 | ALK C1156Y | cell-free assay | – | competition with immobilised ligand | 1 µM | remaining binding | 96%
F[C@@H]1CCN(c2nccc(-c3cnn4ncccc34)n2)C1 | ALK L1196M | binding | – | – | 1 µM | remaining binding | 100%
CCN(CC)CCNC(=O)c1c(C)[nH]c(/C=C2\C(=O)Nc3ccc(F)cc32)c1C | ALK | cell-free assay | – | – | 0.5 µM | remaining signal | 16.6%
c1cnn2ncc(-c3ccnc(N4CCC45COC5)n3)c2c1 | ALK | binding | – | – | 1 µM | remaining binding | 78%
O=C(O)c1cc(-c2ccc(C3CCNCC3)cc2)c2ccc(-c3ccc(C(F)(F)F)cc3)cc2c1 | ALK | cell-free assay | – | competition with immobilised ligand | 1 µM | remaining binding | 100%
